Legend:
Trypanosoma cruzi [1] = assay: Antitrypanosomal activity against Trypanosoma cruzi in mouse peritoneal macrophages; format: functional, organism-based
In short: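 Primary mouse peritoneal macrophages, 30 000/well, infected after 24 h with about 10 000 trypomastigotes alongside 4-fold drug dilutions. 7 days at 37 °C, 5% CO2.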

MRC5 = assay: Cytotoxicity against human MRC5 cells by alamar-blue assay; format: cell-based
In short: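 Cells seeded at 5000/well, washed after 24 h, then given 4-fold dilutions in RPMI + 5% FCS, final DMSO below 0.5%. 7 days at 37 °C, 5% CO2, untreated controls included.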

Leishmania infantum = assay: Antileishmanial activity against Leishmania infantum MHOM/MA(BE)/67 amastigotes in mouse peritoneal macrophages; format: functional, organism-based
In short: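 Amastigotes from serially passaged Syrian hamster infection; macrophages elicited by intraperitoneal 2% starch, harvested 24-48 h later. 5-day incubation; Giemsa-stained microscopic count; % reduction of parasite burden vs control, IC50 determined.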

[2] = Cytotoxicity in Leishmania infantum MHOM/MA(BE)/67 amastigotes infected mouse peritoneal macrophages; format: cell-based; settings: macrophage
Plasmodium falciparum = assay: Antiplasmodial activity against chloroquine-sensitive Plasmodium falciparum Ghana by LDH reporter assay; format: functional, organism-based
[3] = tested on: Trypanosoma brucei brucei; assay: Antitrypanosomal activity against Trypanosoma brucei brucei; format: functional, organism-based
Trypanosoma cruzi [4] = assay: Antitrypanosomal activity against Trypanosoma cruzi trypomastigotes assessed as immobilized trypomastigotes after 48 hrs; format: functional

Structure (SMILES)	IC50 (Trypanosoma cruzi [1]) [µM]	IC50 (MRC5) [µM]	IC50 (Leishmania infantum) [µM]	Activity [2]	IC50 (Plasmodium falciparum) [µM]	IC50 [3] [µM]	MC100 (Trypanosoma cruzi [4]) [µM]
CC1=C[C@H](c2cc(O)c3c(=O)c4cccc(O)c4oc3c2O)[C@](C)(/C=C/c2cc(O)c3c(=O)c4cccc(O)c4oc3c2O)CC1 [GARCILIVIN A]	4	2	32	Toxic	6.7	0.4	–
CC(C)=CCC/C(C)=C/Cc1c(O)cc(O)c2c(=O)c3cccc(O)c3oc12	5.7	> 64	> 64	–	59	2	–
C=CC(C)(C)c1cc(O)c2oc3c4c(ccc3c(=O)c2c1O)C=CC(C)(C)O4	–	–	–	–	–	–	8
O=C1c2c(O)cc(O)cc2O[C@H](c2ccc(O)cc2)[C@H]1c1c(O)cc(O)c2c(=O)cc(-c3ccc(O)c(O)c3)oc12 [MORELLOFLAVONE]	–	> 64	–	–	–	–	–
CC1=C[C@@H](c2cc(O)c3c(=O)c4cccc(O)c4oc3c2O)[C@](C)(/C=C/c2cc(O)c3c(=O)c4cccc(O)c4oc3c2O)CC1 [GARCIVILIN C]	39.2	52.3	> 64	–	> 64	7.7	–
CC(C)=CCCC1(C)C=Cc2c(cc(O)c3c(=O)c4cccc(O)c4oc23)O1 (stereo not drawn)	8	> 64	> 64	–	52	5	–
COc1ccc([C@@H]2CC(=O)c3c(O)cc(O)c([C@@H]4C(=O)c5c(O)cc(O)cc5O[C@H]4c4ccc(O)cc4)c3O2)cc1	34.7	38	> 64	–	6	28.3	–
CC(C)=CCc1cc(O)c2c(=O)c3cccc(O)c3oc2c1O	7	> 32	27	–	10	0.87	–

Source: ChEMBL document CHEMBL1157289, “Antiparasitic activity of some xanthones and biflavonoids from the root bark of Garcinia livingstonei” (J Nat Prod, 2006)
